Shown are actives, neighbours in structure and some others; about 4% of the full set was active somewhere.
GPR7 antag: GPR7 receptor antagonists, primary screen, cell-based, fluorescence, single concentration. GPR7-expressing cells, fluorescence antagonist assay. inhibition, % at 4.4 µM. actives 1.1% (n = 290,000). AID 1861, 2009; in the data active means inhibition above about 16%, passing the limit was not always enough;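 further: cells stimulated with the agonist NPW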
TAAR1 antagonist: human TAAR1 antagonists, primary screen, Fluo-8 calcium fluorescence, CHO RD-HGA16 cells | Trace amine-associated receptor 1 (Homo sapiens), Q96RJ0 | antagonist | inhibition, % at 3 µM | actives 1.5% (n = 360,000) | AID 624466, 2012;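 active means inhibition above a per-plate cutoff, the mean inhibition of test compounds on that plate plus 3 SD, cut at about 49% in these data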
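Test system – hTAAR1-expressing CHO RD-HGA16 cells, Gα16-coupled · Also added – β-PEA at EC80 concentration, post-compound challenge · Compound – 3 µM, single point · Incubation – dye loading 75 min at 37 °C, then 30 min room temperature · Measured by – Fluo-8 intracellular calcium dye fluorescence, real-time kinetic reads · Benchmarks – vehicle and agonist controls · Replicates – singlicate, one well per test compound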
MPTP inh: mitochondrial permeability transition pore inhibitors, primary screen, biochemical, isolated mouse mitochondria, absorbance | Ca2+ swelling absorbance, 30 min | actives 1.4% (n = 360,000) | inhibition, % at 10 µM;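 active means inhibition of 50% or more, scaled per plate between neutral and stimulator controls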
TAAR1 ag: human TAAR1 agonists, primary screen, Fluo-8 calcium fluorescence, CHO RD-HGA16 cells; activation, % at 3 µM; actives 0.99% (n = 360,000); vehicle wells 0%, saturating PEA agonist 100%; Trace amine-associated receptor 1 (Homo sapiens), Q96RJ0;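 active means activation above the mean activation of all test compounds in the run plus 3 SD, cut at about 38% in these data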
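Test system: RD-HGA16 (CHO) cells co-expressing Gα16 and hTAAR1 / Benchmarks: DMSO vehicle as 0%, PEA at EC100 as 100% / Repeats: no replicates (n 1) / Measure: % activation from peak over basal fluorescence ratio, DMSO-to-PEA scaled / Timing: 17-24 h plating, Fluo-8 75 min 37 °C, 30 min RT / Technique: kinetic Fluo-8 calcium fluorescence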
DAGLB inhibitor: DAGLB lipase inhibitors, primary screen, biochemical, fluorescence, HTS; Diacylglycerol lipase-beta (Homo sapiens), Q8NCG7; HEK293T DAGLB membrane lysate, EnzChek fluorogenic substrate; inhibition, % at 5.17 µM; actives 0.059% (n = 340,000); AID 504411, 2011; in the data active means inhibition above about 34%
Target sequence (Q8NCG7 whole entry, looked up): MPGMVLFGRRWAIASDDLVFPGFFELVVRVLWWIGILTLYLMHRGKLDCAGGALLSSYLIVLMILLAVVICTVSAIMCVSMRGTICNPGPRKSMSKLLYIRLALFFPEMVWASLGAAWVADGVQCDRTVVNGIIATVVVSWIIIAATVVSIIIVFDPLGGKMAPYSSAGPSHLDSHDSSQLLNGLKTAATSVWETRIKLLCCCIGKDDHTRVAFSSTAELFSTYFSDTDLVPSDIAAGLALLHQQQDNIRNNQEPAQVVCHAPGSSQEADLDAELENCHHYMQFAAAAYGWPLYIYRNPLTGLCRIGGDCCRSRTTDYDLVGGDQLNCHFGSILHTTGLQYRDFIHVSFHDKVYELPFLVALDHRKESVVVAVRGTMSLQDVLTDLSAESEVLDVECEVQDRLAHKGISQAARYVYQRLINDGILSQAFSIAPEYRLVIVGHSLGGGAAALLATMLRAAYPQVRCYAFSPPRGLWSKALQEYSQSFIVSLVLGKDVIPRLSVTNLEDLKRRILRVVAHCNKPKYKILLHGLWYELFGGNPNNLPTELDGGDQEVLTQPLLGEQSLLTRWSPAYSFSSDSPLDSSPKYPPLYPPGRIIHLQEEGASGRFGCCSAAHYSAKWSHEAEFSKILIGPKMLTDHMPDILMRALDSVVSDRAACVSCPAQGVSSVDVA
MPTP counter: fluorescence retest of MPTP screen hits in isolated mitochondria, single concentration; shares compounds with MPTP inh; membrane potential, Rhodamine 123 fluorescence; inhibition, % at 10 µM; actives 78% (n = 5,000); in the data active means inhibition above about 22%
MPTP abs DR: mitochondrial permeability transition pore inhibitors, dose response, biochemical, absorbance, uHTS hits; shares compounds with MPTP inh; isolated mitochondria swelling; IC50, µM; actives 58% (n = 780); AID 651561, 2012; in the data active means IC50 below about 20 µM
MPTP counter DR: fluorescent counter-screen in isolated mitochondria, dose response, counter-screen for MPTP inhibitor project, biochemical, fluorescence, uHTS hits; shares compounds with MPTP inh; isolated mitochondria counterscreen, fluorescence read-out; IC50, µM; actives 49% (n = 780); AID 651564, 2012; in the data active means IC50 below about 80 µM
Of the large screens only hits and unclear results are named; the others gave an inactive call (follow-up assays come after a bar, where shown).

COc1ccc(CNS(=O)(=O)CCNCCc2ccccc2)cc1	none (no result: GPR7 antag)
CCOC(=O)c1sc(NC(=O)c2cccc(S(=O)(=O)N3c4ccccc4CC3C)c2)cc1C (stereo unspecified)	MPTP inh 56 | MPTP counter 38
O=[N+]([O-])c1cc(Cl)c(O)c2ncccc12	none
Oc1c(Cl)cc(Cl)cc1CNc1ccc(Br)cn1	MPTP inh 72.2 | MPTP counter 83.2
Oc1cccc(Nc2nc(O)c(/C=C3\C=Nc4ccccc43)s2)c1	none
CCCCC(CC)C(=O)Nc1ncc([N+](=O)[O-])s1 (stereo unspecified)	MPTP inh 98 | MPTP counter 100
C[C@H]1c2cccc(O)c2C(O)=C2C(=O)[C@]3(O)C(O)=C(C(N)=O)C(=O)[C@@H](N(C)C)[C@@H]3[C@@H](O)[C@@H]21	MPTP inh 79.9 (no result: GPR7 antag, TAAR1 antagonist, TAAR1 ag) | MPTP counter inactive
CN(C(=O)COc1ccccc1C(=O)NCCOc1ccccc1)c1ccccc1	TAAR1 antagonist 75, MPTP inh 51 | MPTP counter 31
Cc1cccc(C)c1NC(=S)NCCSc1ccc(Cl)cc1	MPTP inh 82.1 | MPTP counter 86.3
COC(=O)c1c(C)oc2ccc(N(C(=O)c3ccncc3)S(=O)(=O)c3ccccc3)cc12	none
Nc1nc2c(ncn2[C@@H]2O[C@H](C(=O)NCCc3c[nH]c4ccccc34)[C@@H](O)[C@H]2O)c(=O)[nH]1	none (no result: GPR7 antag, MPTP inh, DAGLB inhibitor)
COc1ccc(OC2C(=O)N(Cc3ccc(F)cc3)C2c2ccc(OC)c(OC)c2)cc1 (stereo unspecified)	none
O=C(Nc1ccccc1)Nc1cccc(Cl)c1	MPTP inh 95.7 | MPTP counter 87.1
CC(C)c1ccccc1-n1c(SCC(=O)N2CCc3ccccc3C2)nc2ccccc2c1=O	none
O=C(Nc1ccc(Cl)cc1)OC[C@@H]1CSCCS(=O)(=O)N1	none (no result: GPR7 antag, MPTP inh, DAGLB inhibitor)
Cc1ccc(CC(=O)Nc2ncc([N+](=O)[O-])s2)cc1	MPTP inh 66 | MPTP counter 90
Cc1ccc(NS(=O)(=O)c2ccc(Cl)c(C(=O)Nc3ccccc3-c3nc4ccccc4[nH]3)c2)cc1C	MPTP inh 88 | MPTP counter 58
Nc1nc2c(ncn2[C@@H]2O[C@H](C(=O)N[C@H](Cc3ccccc3)C(=O)NC3CCCCC3)[C@@H](O)[C@H]2O)c(=O)[nH]1	none (no result: GPR7 antag, MPTP inh, DAGLB inhibitor)
O=C(Nc1cccc(Cl)c1)Nc1nnc(CSCCOc2ccc(Cl)cc2)s1	MPTP inh 92 | MPTP counter 92
CCOC(=O)c1sc(NC(=O)Nc2ccccc2Cl)cc1C	MPTP inh 72 | MPTP counter 60
COCc1cc(N2CCN(C(=O)OC(C)(C)C)C[C@@H]2C)ccc1Br	none (no result: GPR7 antag, MPTP inh, DAGLB inhibitor)
C[C@@H]1CN([C@@H](C)CO)C(=O)CCCn2cc(nn2)CO[C@H]1CN(C)C(=O)C1CC1	none (no result: GPR7 antag, MPTP inh, DAGLB inhibitor)
Cc1ccc(C(=O)N/N=C(/CC(=O)c2cccs2)C(F)(F)F)cc1	MPTP inh 55.2 | MPTP counter 82.0
O=C(CN1CCN(Cc2ccc(F)cc2Cl)C1=O)NCCCN1CCOCC1	none
O=C1NC[C@@H](CCCCN2CCN(Cc3ccccc3)C(=O)C2=O)N(Cc2ccccc2)C1=O	none (no result: GPR7 antag, DAGLB inhibitor)
CCCn1c(SCC(=O)Nc2nc3ccccc3s2)nc2c1c(=O)n(C)c(=O)n2C	MPTP inh 84.8 | MPTP counter inactive | MPTP abs DR 19.2 | MPTP counter DR 14.5
O=C(O)Cn1c(=O)c2c3c(sc2n(Cc2ccc(F)cc2)c1=O)CCCC3	none
O=C(Nc1cccc(Cl)c1)Nc1nnc(CC2=CCCCC2)s1	MPTP inh 89 | MPTP counter 44
O=C(N/N=C/c1ccccc1)c1[nH]c2ccc(Br)cc2c1-c1ccccc1	MPTP inh 86.3 | MPTP counter 90.2
O=[N+]([O-])c1cc(Br)c(O)c(/C=N/Nc2nnnn2-c2cccc3ccccc23)c1	MPTP inh 56.0 | MPTP counter 34.1
O=C1c2[nH]nc(-c3ccccc3)c2C(c2ccc(F)cc2)N1Cc1ccccc1 (stereo unspecified)	none (no result: GPR7 antag, MPTP inh, DAGLB inhibitor)
CN(C)CC1CCCCC1C1(O)c2ccccc2CSc2sccc21 (stereo unspecified)	MPTP inh 56.7 | MPTP counter inactive | MPTP abs DR 17.5 | MPTP counter DR inactive
Nc1[nH]c(C(=O)c2ccc(Br)cc2)c(-c2ccc3ccccc3c2)c1C(=O)NCCc1c[nH]c2ccccc12	none (no result: GPR7 antag, MPTP inh, DAGLB inhibitor)
Cc1ccc(NC(=O)N(Cc2ccco2)Cc2cc3cc(C)cc(C)c3nc2Cl)cc1	none (no result: MPTP inh, DAGLB inhibitor)
O=C(Nc1cccc(S(=O)(=O)N2CCCCC2)c1)Nc1ccc(Cl)cc1Cl	MPTP inh 84.9 | MPTP counter 72.8
Cn1nc(CC(=O)Nc2ccc3c(c2)CCC3)c2ccccc2c1=O	MPTP inh 95 | MPTP counter 78
CC/C(=C(\c1ccc(O)cc1)c1ccc(OCCN(C)C)cc1)c1ccccc1	MPTP inh 103 | MPTP counter inactive
CCNC(=S)Nc1ccc(Cl)c([N+](=O)[O-])c1	MPTP inh 96.3 | MPTP counter 90.0
COc1cc(NC(=O)CCl)ccc(=O)c1	none (no result: GPR7 antag)
CCCOc1cccc(C(=O)NC(=S)Nc2ccc(N3CCN(C)CC3)cc2)c1	MPTP inh 76 (no result: DAGLB inhibitor) | MPTP counter inactive | MPTP abs DR 7.1 | MPTP counter DR 39
O=[N+]([O-])c1cc(/C=N/N/C(=N/c2ccccn2)c2ccccn2)ccc1O	MPTP inh 78 | MPTP counter inactive
O=C(NNC(=S)Nc1ccccc1Cl)c1ccccc1Br	none
Cc1ccc(C)c(S(=O)(=O)Nc2ccccc2C(=O)Nc2cc(C)on2)c1	MPTP inh 58 | MPTP counter 70
CC(Sc1nnc(CN2CCCC2)n1Cc1ccccc1)C(=O)Nc1ccc(F)cc1Cl (stereo unspecified)	none (no result: GPR7 antag)
COC(=O)c1cc(OC)c(OC)cc1NCC(=O)Nc1cccc(C(F)(F)F)c1	none
Cc1ccc2c(c1)nnn2C1CCN(S(=O)(=O)c2ccc(C(=O)N3CC(C)CC(C)C3)cc2)CC1 (stereo unspecified)	MPTP inh 56 | MPTP counter 40
COc1ccc(-c2c(-c3ccccc3OC)sc3ccccc23)cc1F	none (no result: GPR7 antag, MPTP inh, DAGLB inhibitor)
CCNC(=O)N1CCN(c2ccc(N3CCN(Cc4ccccc4)[C@H](C)C3)c(C)c2)[C@@H](C)C1	none (no result: GPR7 antag, MPTP inh, DAGLB inhibitor)
Cc1ccc(SCCNC(=S)Nc2ccc(C)cc2C)cc1	none

High-throughput results as filed in PubChem BioAssay.
